Measurements published in ChEMBL document CHEMBL4732158, “Bicyclic Ligand-Biased Agonists of S1P: Exploring Side Chain Modifications to Modulate the PK, PD, and Safety Profiles” (J Med Chem, 2021).

Legend:
[1] = tested on: Rattus norvegicus; assay: Reduction in circulating lymphocytes count in Lewis rat at 2 mg/kg, po measured at 4 hrs by hematology analyzer based analysis; format: functional; set-up: scale not given: the % may be the effect or the level left
How it was run: (§1)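 Lewis rats (n = 2−4) dosed orally; whole-blood lymphocyte counts taken 4 h and 24 h after dosing and reduction expressed versus vehicle-treated rats. Significance by ANOVA with Dunnett's test (p < 0.05 vs vehicle). Blood levels of parent and phosphate metabolite measured at the same time points in this PK/PD screen.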

[2] = Half life in Lewis rat at 2 mg/kg, po measured at 4 to 72 hrs; format: ADME, organism-based; settings: in vivo, time 4-72 hrs; for half-life: Lewis; for t1/2: 2 mg/kg
How it was run: (§2)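 Half-life estimated from oral-dosing blood PK profiles in Lewis rats sampled at four time points: 4, 24, 48 and 72 h.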

[3] = Reduction in circulating lymphocytes count in Lewis rat at 2 mg/kg, po measured at 24 hrs by hematology analyzer based analysis; format: Functional, organism-based; set-up: scale not given: the % may be the effect or the level left; settings: in vivo; how it was run: as §1
[4] = Cardiotoxicity in human iPSC derived cardiomyocytes assessed as change in heart rate at 1 nM measured over 2 hrs by multi-electrode array relative to control; format: toxicity, cell-based; settings: stem cell-derived cardiomyocyte, 0.001 µM
How it was run: (§3)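 Phosphate metabolite of each compound prepared and tested on cultured human induced pluripotent stem cell-derived cardiomyocytes at 1 and 10 nM; beat rate change averaged over three or more replicates per concentration unless noted (some n = 2).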

[5] = Ratio of drug metabolism in Lewis rat blood assessed as phosphate ester metabolite to parent drug at 2 mg/kg, po measured at 24 hrs by LC-MS/MS analysis; format: ADME, organism-based; settings: in vivo
How it was run: (§4)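 Lewis rats (n = 2−4) dosed orally at 0.5, 1, 2 or 5 mg/kg; blood parent and phosphate metabolite concentrations and lymphocyte counts taken 4 and 24 h post-dose; phosphate-to-parent ratio from 24 h levels; significance versus vehicle by ANOVA with Dunnett's test.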

[6] = Cardiotoxicity in human iPSC derived cardiomyocytes assessed as change in heart rate at 10 nM measured over 2 hrs by multi-electrode array relative to control; format: toxicity, cell-based; settings: stem cell-derived cardiomyocyte, 0.01 µM; how it was run: as §3
[7] = Drug concentration in Lewis rat blood assessed as concentration of parent compound at 2 mg/kg, po measured at 4 hrs by LC-MS/MS analysis; format: ADME, organism-based; settings: read-out: Ct; for concentration at 4 h: Lewis, blood; for concentration: in vivo, 2 mg/kg, 4 h; how it was run: as §4
[8] = Pulmonary toxicity in Lewis rat assessed as fold elevation of BAL protein content at 2 mg/kg, po by chemistry analyzer based analysis relative to control; format: organism-based; settings: in vivo
How it was run: (§5)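 Lewis rats dosed orally; bronchoalveolar lavage protein measured at study end, expressed as fold over vehicle control.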

[9] = Drug concentration in Lewis rat blood assessed as concentration of parent compound at 2 mg/kg, po measured at 24 hrs by LC-MS/MS analysis; format: ADME, organism-based; settings: in vivo, read-out: Ct; how it was run: as §4
[10] = molecular target: T1, Sphingosine 1-phosphate receptor 1 (Homo sapiens, UniProt P21453); assay: Agonist activity at human recombinant C-terminal GFP-fused S1P1 expressed in CHO cells assessed as induction of receptor internalization incubated for 50 mins by fluorescence based confocal laser scanning microscopic analysis; format: cell-based
[11] = molecular target: Sphingosine 1-phosphate receptor 3 (Homo sapiens, UniProt Q99500); assay: Agonist activity at recombinant human S1P3 expressed in CHO cell membranes assessed as stimulation of [35S]-GTPgammaS binding measured after 45 mins by liquid scintillation counting method; format: functional, Membrane
[12] = molecular target: T1, Sphingosine 1-phosphate receptor 1; assay: Agonist activity at recombinant human S1P1 expressed in CHO cell membranes assessed as stimulation of [35S]-GTPgammaS binding measured after 45 mins by liquid scintillation counting method; format: functional, Cell membrane
[13] = molecular target: T1, Sphingosine 1-phosphate receptor 1; assay: Displacement of [33P]-SIP from human recombinant S1P1 expressed in CHO cell membranes measured after 45 mins by TopCount scintillation counting method; set-up: species or system Cell membrane
[14] = molecular target: T1, Sphingosine 1-phosphate receptor 1; assay: Agonist activity at human recombinant S1P1 expressed in CHO cells assessed as stimulation of ERK phosphorylation incubated for 7 mins by microplate reader analysis; format: cell-based
[15] = Reduction in circulating lymphocytes count in Lewis rat at 1 mg/kg, po measured at 24 hrs by hematology analyzer based analysis; format: organism-based; set-up: scale not given: the % may be the effect or the level left; settings: in vivo; how it was run: as §4
[16] = Pulmonary toxicity in Lewis rat assessed as fold elevation of BAL protein content at 1 mg/kg, po by chemistry analyzer based analysis relative to control; format: organism-based; settings: in vivo; how it was run: as §5
[17] = Drug concentration in Lewis rat blood assessed as concentration of parent compound at 1 mg/kg, po measured at 4 hrs by LC-MS/MS analysis; format: ADME, organism-based; settings: in vivo, 1 mg/kg, 4 h, BLD = below limit of detection; how it was run: as §4
[18] = Drug metabolism in Lewis rat blood assessed as phosphate ester metabolite to parent ratio at 1 mg/kg, po measured at 24 hrs by LC-MS/MS analysis; settings: in vivo
[19] = Drug metabolism in Lewis rat blood assessed as concentration of parent compound at 1 mg/kg, po measured at 24 hrs by LC-MS/MS analysis; format: ADME, organism-based; settings: Lewis, blood, read-out: Ct; how it was run: as §4
[20] = tested on: Rattus norvegicus; assay: Reduction in circulating lymphocytes count in Lewis rat at 1 mg/kg, po measured at 4 hrs by hematology analyzer based analysis; format: functional; set-up: scale not given: the % may be the effect or the level left; how it was run: as §4
[21] = Half life in Lewis rat at 1 mg/kg, po measured at 4 to 72 hrs; format: ADME, organism-based; settings: in vivo, time 4-72 hrs; how it was run: as §2
[22] = Drug concentration in Lewis rat blood assessed as concentration of parent compound at 5 mg/kg, po measured at 24 hrs by LC-MS/MS analysis; format: ADME, organism-based; how it was run: as §4
[23] = tested on: Rattus norvegicus; assay: Reduction in circulating lymphocytes count in Lewis rat at 5 mg/kg, po measured at 4 hrs by hematology analyzer based analysis; format: functional; set-up: scale not given: the % may be the effect or the level left; how it was run: as §1
[24] = Reduction in circulating lymphocytes count in Lewis rat at 5 mg/kg, po measured at 24 hrs by hematology analyzer based analysis; format: ADME, organism-based; set-up: scale not given: the % may be the effect or the level left; settings: in vivo; how it was run: as §1
[25] = Drug concentration in Lewis rat blood assessed as concentration of parent compound at 5 mg/kg, po measured at 4 hrs by LC-MS/MS analysis; format: ADME, organism-based; settings: read-out: Ct; how it was run: as §4
[26] = Pulmonary toxicity in Lewis rat assessed as fold elevation of BAL protein content at 5 mg/kg, po by chemistry analyzer based analysis relative to control; format: organism-based; settings: in vivo; how it was run: as §5
[27] = Pulmonary toxicity in Lewis rat assessed as fold elevation of BAL protein content at 10 mg/kg, po by chemistry analyzer based analysis relative to control; format: organism-based; settings: in vivo, 2 mg/kg, in the assay text read “2 mg/kg” for “10 mg/kg”; how it was run: as §5
[28] = Drug metabolism in Lewis rat blood assessed as parent compound concentration at 0.5 mg/kg, po measured at 4 hrs by LC-MS/MS analysis; format: ADME, organism-based; settings: for Ct: in vivo, 0.5 mg/kg, 4 h, BLD = below limit of detection; how it was run: as §4
[29] = Reduction in circulating lymphocytes count in Lewis rat at 0.5 mg/kg, po measured at 4 hrs by hematology analyzer based analysis; format: ADME, organism-based; set-up: scale not given: the % may be the effect or the level left; settings: in vivo; how it was run: as §4
[30] = Reduction in circulating lymphocytes count in Lewis rat at 0.5 mg/kg, po measured at 24 hrs by hematology analyzer based analysis; format: ADME, organism-based; set-up: scale not given: the % may be the effect or the level left; settings: in vivo; how it was run: as §4
[31] = Drug metabolism in Lewis rat blood assessed as parent compound concentration at 0.5 mg/kg, po measured at 24 hrs by LC-MS/MS analysis; format: ADME, organism-based; settings: for concentration at 24 h: Lewis, blood, read-out: Ct; how it was run: as §4

T1 sequence (P21453 whole entry, the tested form may be a part): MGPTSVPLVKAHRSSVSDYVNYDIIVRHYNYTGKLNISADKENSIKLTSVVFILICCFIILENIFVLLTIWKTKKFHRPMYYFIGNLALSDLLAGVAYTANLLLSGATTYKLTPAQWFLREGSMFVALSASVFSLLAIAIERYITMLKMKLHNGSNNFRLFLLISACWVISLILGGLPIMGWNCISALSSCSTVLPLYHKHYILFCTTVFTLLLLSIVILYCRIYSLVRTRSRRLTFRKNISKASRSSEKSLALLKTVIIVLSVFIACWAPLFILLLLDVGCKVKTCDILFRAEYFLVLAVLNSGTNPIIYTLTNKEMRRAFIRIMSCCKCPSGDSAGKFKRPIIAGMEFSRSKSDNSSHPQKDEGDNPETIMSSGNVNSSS
Sequence of Sphingosine 1-phosphate receptor 3 (Q99500 whole entry): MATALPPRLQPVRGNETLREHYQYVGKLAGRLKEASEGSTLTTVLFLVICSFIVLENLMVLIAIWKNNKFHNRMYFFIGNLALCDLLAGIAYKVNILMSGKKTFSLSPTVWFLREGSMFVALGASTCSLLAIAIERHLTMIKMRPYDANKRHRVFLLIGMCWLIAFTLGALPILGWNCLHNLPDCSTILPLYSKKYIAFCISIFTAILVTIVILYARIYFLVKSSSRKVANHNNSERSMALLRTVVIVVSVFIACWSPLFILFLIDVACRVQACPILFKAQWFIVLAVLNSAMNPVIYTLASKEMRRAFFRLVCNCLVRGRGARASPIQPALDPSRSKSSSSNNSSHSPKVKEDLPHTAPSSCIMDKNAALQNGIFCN

Structure (SMILES)	Activity ([1]; 2 mg/kg, 4 h) [%]	Activity [3] [%]	Activity [4] [%]	Ratio [5]	Activity [6] [%]	concentration at 4 h [7] [nM]	fold change (FC) [8]	concentration [9] [nM]	other results
COCCCCCCC1CCc2cc([C@H]3CC[C@](N)(CO)C3)ccc2C1 (stereo in doubt; 25a)	70	84	-16	3.9	-32	265	1.7	69	half-life [2]: 1860 min
COCCCCC[C@@H]1CCc2cc([C@H]3CC[C@](N)(COP(=O)(O)O)C3)ccc2C1	–	–	–	–	–	–	–	–	EC50 [10]: 4.9 nM; EC50 [11]: > 1000 nM; EC50 [12]: 2.1 nM; IC50 [13]: 0.016 nM; EC50 [14]: 2.7 nM
CCCCSC[C@@H]1CCc2cc([C@H]3CC[C@](N)(CO)C3)ccc2C1	–	–	-28	–	-46	–	–	–	Activity [15]: 63%; fold change (FC) [16]: 1.1; Ct [17]: Bld; Ratio [18]: 0.36; concentration at 24 h [19]: 73 nM; Activity [20]: 6%; half-life [21]: 1620 min
CCCCS(=O)(=O)C[C@@H]1CCc2cc([C@H]3CC[C@](N)(CO)C3)ccc2C1	–	–	–	–	–	–	–	–	Ct ([22]; in vivo, 5 mg/kg, 24 h, BLD = below limit of detection): Bld; Activity [23]: 13%; Activity [24]: 16%; concentration at 4 h [25]: 44 nM; fold change (FC) [26]: 0.8
CCCSCC[C@@H]1CCc2cc([C@H]3CC[C@](N)(CO)C3)ccc2C1	–	73	-43	0.17	-42	193	1.1	72	Activity [1]: 63%
COCCCCC1CCc2cc([C@H]3CC[C@](N)(CO)C3)ccc2C1 (stereo in doubt; 13b)	65	78	-15	0.77	-29	–	–	78	half-life [2]: 960 min; concentration [7]: 271 nM; fold change (FC) [27]: 2.1
CCCSCCC1CCc2cc([C@H]3CC[C@](N)(CO)C3)ccc2C1 (single isomer, unassigned)	–	–	-26	–	-61	–	–	–	concentration at 4 h ([28]; Lewis, blood, read-out: Ct): 43 nM; Activity [29]: 0%; Activity [30]: 60%; concentration at 24 h [31]: 20 nM
CCCOCCOC[C@@H]1CCc2cc([C@H]3CC[C@](N)(CO)C3)ccc2C1	–	–	–	–	–	–	–	–	concentration at 24 h ([22]; Lewis, blood, read-out: Ct): 28 nM; Activity [23]: 72%; Activity [24]: 70%; concentration at 4 h [25]: 360 nM; fold change (FC) [26]: 1.4
CCCCSCC1CCc2cc([C@H]3CC[C@](N)(CO)C3)ccc2C1 (single isomer, unassigned)	–	44	-14	0.23	-25	138	1.1	110	Activity [1]: 20%
COCCCCC1CCc2cc([C@H]3CC[C@](N)(CO)C3)ccc2C1 (stereo in doubt; 13a)	78	87	–	1.4	–	300	–	110	fold change (FC) [27]: 1.7
COCCCCCCC1CCc2cc([C@H]3CC[C@](N)(CO)C3)ccc2C1 (stereo in doubt; 25b)	45	79	-25	2.5	–	–	1.2	295	t1/2 [2]: 26 h; concentration [7]: 320 nM
CCOCCC[C@H]1CCc2cc([C@H]3CC[C@](N)(COP(=O)(O)O)C3)ccc2C1	–	–	–	–	–	–	–	–	EC50 [10]: 0.4 nM; EC50 [11]: > 1000 nM; EC50 [12]: 2.1 nM; IC50 [13]: 0.04 nM; EC50 [14]: 5.2 nM
COCCCC1CCc2cc([C@H]3CC[C@](N)(CO)C3)ccc2C1 (stereo in doubt; 22b)	62	66	-20	0.9	-25	–	1.6	86	t1/2 [2]: 14 h; concentration [7]: 215 nM
COCCCCCC1CCc2cc([C@H]3CC[C@](N)(CO)C3)ccc2C1 (single isomer, unassigned; 23)	–	81	-20	8.2	-40	129	1.9	51	Activity [1]: 78%; half-life [2]: 900 min
CCCCCSC[C@@H]1CCc2cc([C@H]3CC[C@](N)(CO)C3)ccc2C1	–	–	–	–	–	–	–	–	Ct [28]: Bld; Activity [29]: 0%; Activity [30]: 63%; concentration at 24 h [31]: < 31 nM
CCCCCSC[C@H]1CCc2cc([C@H]3CC[C@](N)(CO)C3)ccc2C1	–	–	-29	–	-41	–	–	–	Ct [28]: Bld; Activity [29]: 0%; Activity [30]: 56%; Ct ([31]; in vivo, 0.5 mg/kg, 24 h, BLD = below limit of detection): Bld
